The text below walks through data of the RNAGym collection of RNA variant scans (doi:10.1126/science.aae0568).

This sample holds only a part of the variants without activity.

B1: tRNA (parent)
chain: GUUCCGUUGGCGUAAUGGUAACGCGUCUCCCUCCUAAGGAGAAGACUGCGGGUUCGAGUCCCGUACGGAACG

In the data set the parent is B1. Briefly: yeast fitness relative to wild type (ratio to wild type); higher = fitter; tRNA-Arg(CCU), competitive growth, 37 C, YPD. An outline of the steps: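 Start and end populations of a pooled competition were compared by 100-nucleotide paired-end sequencing of gene amplicons. The Saccharomyces cerevisiae strains carried tRNA-Arg(CCU) gene variants at the native genomic locus, synthesised with a 3% per-site mutation rate at 69 sites, and competed in YPD at 37°C for 24 hours in six parallel replicates. Darwinian fitness relative to wild type was based on the change in genotype frequencies. Genotypes required ≥ 100 starting reads, and estimates < 0.5 were set to 0.5.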
Consider GUUCUGUUGGCGUAAUGGUAACGCGUCUUCCUCCUAAGGAGAAAACUGCGGGUUCGAGUCCCGUACGGAACG, for which the yeast fitness is 0.868. For the variant GCUCCGUUGGAAUAAUGGUAACGCGUCUCCCUCCGAAGGAGAAGACUGCGGGUUCGAGACCCGUACGGAACG, the yeast fitness was no more than 0.5.

For GUUCCGGUGGCGUAGUGGUAACGCGUCUCCCUGCUAAGGAGAAGACUGCGGGUUCGAGUCCCGUACGGAACG, the yeast fitness was no more than 0.5. With GUUCCGUUGGCGUAAUGGUAACGCGUCUCCCUCCUAAGGAGAAGACUGCGGGUUCGAAUCCCGUACGGCACG the figure was 0.955; with GUUCCGUUGGCGACAUGGUAAAGCGUCUCCCUCCUAAGGAGAAGACUCCGGGUUCGAGUCCCGUACGGUACG, no more than 0.5. As for GUUCCAUUGGUGUAAUGGUAAGGCGUCUCCCUCCUAAGGAGAAGACUGCGGGUUCGAGUCCCGUACGGAACG, the yeast fitness was 0.555. With GUUCCGUUGGCGUAAUGGUAACGCCUCUUCCUCCUAAGGAGAAGACUGCGGGUUCGAGUCCCGUCCGGAUCG the figure was no more than 0.5; with GUUCCGUUGGCGUAAUGGUAGCGCGUCUCCCUCUUAAGGAGAAGACUGCGGGUUCGAGUCCCUUACGGAACG, no more than 0.5. For the variant GUUCCGUUGGCGUAAUGGUAACGCGUCUCCCUCCUCAGGAGGAGACUGCGGGUUCGAGUCACGUACGGAACG, the yeast fitness is no more than 0.5.

As to GUUCCGUUGGCGUUAUGGUAACGCGUCUCCCUCCUAAGGAAAAGACUGCGGGUUCGAGUCCCGUACGGAACG, the yeast fitness was 0.674. With GUUCCGUUGGCGUAAUGGUAACGCGUCUCGCUCCUAAGGAGGAGACUGCGGGUUCGAGUCCCGUACGGAACG the figure was 0.626; with GUUCCGUUGGCGUAAUGGUAACGCGUCCCCCUGCUAAGGGGAAGACUGCGCGUUCGAGUCUCGUUCGGAACG, no more than 0.5.

For the variant GAUCCGUUGGCGUAAUGGUAACGCGUCUCCCUCCUAAGGAGAAGACUGCGGGUUCGAGUCCCGUACGAAACG, the yeast fitness was 0.825. Consider GUUCCGUUGGCGUAAUGCUAACGCGUCUCCCUCCUAAGGAGAAGACUGCGGGUUCGAGUCCCAUACGGAACG, for which the yeast fitness is 0.535. With GUUCCGUUGGCCUAAUGGUAACGCAUCUCCCUCCUAAGGAGAAGACUGUGGGUUCGAGUCCCGUACGGAACG, the yeast fitness came to 0.67.

With GUUCCAUUGGGGUAAUGGUAGCGCGUGUUCCUCCGAAGGAGAAGACUGCGGGUUCCAGUCCCACACCGAACG, the yeast fitness is no more than 0.5. Turning to GUUCAGUUGGCGUAAUGGUAACGCGUCUCCCUCCUAAGGAAAAGACUGCGGGUUCGGGUCCCGUACGGAACG, the yeast fitness turned out to be 0.545. As to GUUCUGUGGGCGUAAUGGUGACGCGUCUCCCUCAUAAGGAGAAGACUGCGGGUUCGAGUCCCGUACGGAACG, the yeast fitness is no more than 0.5. GUUCCGUUGGCGUAAUGGUCACGCGUUUCCCUCCUAAGGAGAAGACUGCGGGUUCGAGUCCCGUACGGUACG: the yeast fitness was found to be 0.81. GUGCCGUUGGCGUAAUGGUAACGCGUCUGCCUCCUAAGGAGAAGGCUGCGGGUUCGAGUCCCGUACGGAACG: the yeast fitness worked out at 0.594. As to GUUCCGUUGGCGUAAUGGUAUCGCGUCUCCCUGCUAAGGAGGAAACUGCGGGUUCGAGUCCCGCACGGAACG, the yeast fitness came to 0.558. Consider GUUCCGUUGGCGUAAUGGUAACGCGACUCCCUCCUAAGGAGAAGACUGCGGGUUCGAGUCCCGUACAGAACG, for which the yeast fitness is 0.905.

In the case of GUUCCGUUGGAGUAAUGGUAACGCGUCUCUUUCCUGAGCAGAAGUCUGCGGCUUCGAGUACCGUACGGAACG, the yeast fitness is no more than 0.5. In the case of GUACCGUUGGCAUAAUGGUAACGUGUCUCCCUCCUAAGGAGAAGUCUGCGGGUUCGAGUCCCGUACGGAACG, the yeast fitness is no more than 0.5. With GCUCCGUUGGCGUAAUGGUAACGCGUCUACCUCCUAAGGAGAAGACUGCGGGUUCGAGUCCCGUACGGAACG the figure was 0.659; with GUUCCGUUGCCGUAAUGAUAACGCGUCUCCCUCCUAAGGAGAAGACUGCGGGUUCGAAUCCCGUAGGGAACG, no more than 0.5. As for GUUGCGUUGGCGUCAUGGUAACGCCUCUCCCUCCUAAGGAGAAGUCUGCGGGUUCGAGUCCCGUACGGAACG, the yeast fitness was no more than 0.5. In the case of GUUCCGUUGGCGUAGUGGUAACGCGACUCCCUCCUAAGGAGAAGACUGCGGGUUCGAGUCCCGUACGGAACG, the yeast fitness was determined as 1.04.

Take GUUCGGUCGGCGUAAUGCUAACGCGUCUCCCUCCUAAGGAGAAGACUGCGGGUUCGAGUCUCGUCCGGAACG: the yeast fitness is no more than 0.5. With GUUCCGUUGGCGUAAUGGUAACGCGUCUCCCUCCUAAGGAGAAGACUGCGGGUUCGAGUCCCGCACGGAUCG the figure was 0.953; with GUUCCGUUGGCGUAAUGGUAACGAGUCUCCCUCCUAAGGAGAGGACUGCGGGUUCGAGUCCCGUACGGACCG, no more than 0.5; with GUUCCGUCGGCGUAAUGGUAACGCGUCUCCCUCCUACGGAGAAGACUGCGGGUUCGAGUCCCGUACGGAACG, 0.892. Consider GUUCCGUGGGCGUAAUGGUAACGCGUCUCCCUCCUAAGGAGAAGACUGCGGGUUCGAGUCCUGAACCGAACG, for which the yeast fitness stood at 0.603. Consider GUUCCGUUGGCGUAGUGGUAACCCGUCUCACUCCUAAGGAGCAAACUGCGCGUUCGAGUCCCGUACGGAACG, for which the yeast fitness is no more than 0.5. As to GUUCCGUUGGCGUGAUGGUAACGCGUCUCCCUCAUAAGGAGAAGACUGCGGGUUCGAGUCCGGUACGCAACG, the yeast fitness is 0.763. For GUUCCGUAGGCGUAAUGGUAACGCGUCUCCCUCCUAAGGAGAAGACCGCGGGUUCGCGUCCCGCACGGAACG, the yeast fitness is no more than 0.5. Regarding GUUCCGUUGGCGCAAUGGUAACGGGUCUCCCUCCUAAGGAGAAGACUGCGGGUUCGAGUCCCGUACCGAACG, the yeast fitness was no more than 0.5. With GUACCGGUGGCGUAAUGGUAACGCGUCUCCCUCCUAAGGAGAAGACUGCGGGUUCGAGUCCCGUACGGAACG the figure was 0.734.
